Measured values as given in ChEMBL document CHEMBL1135717, “Minor groove DNA binders as antimicrobial agents. 1. Pyrrole tetraamides are potent antibacterials against vancomycin resistant Enterococci [corrected] and methicillin resistant Staphylococcus aureus” (J Med Chem, 2002).
Values after ≈ are worked out from the molar mass of the structure shown.

Columns and labels:
[1] = Toxicity assessed in human T-cells using a colorimetric cell proliferation assay.; assay type: cell-based
Summary of the method: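 CCRF-CEM human leukemia T-cells in RPMI-1640 with 10% FBS and gentamicin 0.1 mg/mL, seeded at 4 × 10^4 cells/well. Compound added at start at 50, 25, 12.5 and 6.3 μM. WST-1 cleavage read by absorbance at 440 nm at 24, 48 and 72 h. Value reported as lowest % of no-compound control, typically 72 h at 50 μM. At least triplicate.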

Nucleic Acid [2] = assay: Changes in the DNA melting temperature of an AT-rich dodecamer (CGATTATTAAGC) (GCTTAATAATCG) upon binding of an equimolar amount of compound; assay type: nucleic-acid assay
Summary of the method: (§1)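 Melting monitored by UV absorbance at 260 nm in 10 mM HEPES pH 7.2, 0.1 mM EDTA, 50 mM NaCl. 12-bp AT-rich oligo at 5 μM mixed with compound at equimolar ratio. Temperature ramped 15 to 95 °C at 0.2 °C/min. Tm by derivative method, checked by hyperchromicity. ΔTm is Tm with compound minus Tm without. At least duplicate.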

Enterococcus [3] = assay: In vitro antimicrobial activity against Vancomycin resistant enterococcus strain UCD-3; assay type: functional
Summary of the method: (§2)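 Broth microdilution MIC per NCCLS M7-A4. Compounds dissolved fresh in DMSO as 10 mM stock, then diluted in BHI medium for VRE (BM4147, UCD3) or Mueller-Hinton medium for MRSA. Seven 1:2 serial dilutions gave test concentrations of 45.5 to 0.7 μM. MIC read by visual inspection of wells after 2 days.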

Enterococcus [4] = assay: In vitro antimicrobial activity against Vancomycin resistant enterococcus strain BM4147; assay type: functional; summary of the method: as §2
Staphylococcus aureus = assay: In vitro antimicrobial activity against Methicillin resistant Staphylococcus aureus; assay type: functional; summary of the method: as §2
Nucleic Acid [5] = assay: DNA binding measured as Changes in the DNA melting temperature of an AT-rich dodecamer (CGATTATTAAGC) (GCTTAATAATCG) upon binding of an equimolar amount of compound; assay type: nucleic-acid assay; summary of the method: as §1

SMILES | NCC [1] | ΔTm (Nucleic Acid [2]) | MIC (Enterococcus [3]) | MIC (Enterococcus [4]) | MIC (Staphylococcus aureus) | ΔTm (Nucleic Acid [5])
Cn1cc(NC(=O)c2ccc(C(=O)Nc3cc(C(=O)NCCC(=N)N)n(C)c3)cc2)cc1C(=O)NCCC(=N)N | 56% | 30 | > 45.5 µM | 22.2 µM (≈ 12.2 µg/mL) | 22.7 µM (≈ 12.5 µg/mL) | 
CN=C(CCNC(=O)c1cc(NC(=O)c2ccc(C(=O)Nc3cc(C(=O)NCCC(=NC)NC)n(CCC(C)C)c3)cc2)cn1CCC(C)C)NC | 50% |  |  |  |  | 
CC(C)CCn1cc(NC(=O)c2ccc(C(=O)Nc3cc(C(=O)NCCC(=N)N)n(CCC(C)C)c3)c([N+](=O)[O-])c2)cc1C(=O)NCCC(=N)N | 42% |  | 1.4 µM (≈ 0.988 µg/mL) | 1.4 µM (≈ 0.988 µg/mL) | 1.4 µM (≈ 0.988 µg/mL) | 25 °C
N=C(N)CCNC(=O)c1cc(NC(=O)c2ccc(C(=O)Nc3cc(C(=O)NCCC(=N)N)n(CC4CC4)c3)cc2)cn1CC1CC1 | 72% |  | 0.7 µM (≈ 0.44 µg/mL) | 2.8 µM (≈ 1.76 µg/mL) | 1.4 µM (≈ 0.88 µg/mL) | 28 °C
CC/N=C(\N)CCNC(=O)c1cc(NC(=O)c2ccc(C(=O)Nc3cc(C(=O)NCC/C(N)=N/CC)n(CCC(C)C)c3)cc2)cn1CCC(C)C | 74% |  | 1.4 µM (≈ 1 µg/mL) | 1.4 µM (≈ 1 µg/mL) | 1.4 µM (≈ 1 µg/mL) | 27 °C
CC(C)CCn1cc(NC(=O)c2ccnc(C(=O)Nc3cc(C(=O)NCCC(=N)N)n(CCC(C)C)c3)c2)cc1C(=O)NCCC(=N)N | 6% |  | 22.7 µM (≈ 15 µg/mL) | 22.7 µM (≈ 15 µg/mL) | 2.8 µM (≈ 1.85 µg/mL) | 11 °C
CC(C)CCn1cc(NC(=O)c2ccc(C(=O)Nc3cc(C(=O)NCCN=C(N)N)n(CCC(C)C)c3)cc2)cc1C(=O)NCCN=C(N)N | 5% |  | 1.4 µM (≈ 0.967 µg/mL) | 1.4 µM (≈ 0.967 µg/mL) | 0.7 µM (≈ 0.484 µg/mL) | 25 °C
CC(C)CCn1cc(NC(=O)c2ccc(C(=O)Nc3cc(C(=O)NCCC(=N)N)n(CCC(C)C)c3)nc2)cc1C(=O)NCCC(=N)N | 3% |  | 1.4 µM (≈ 0.927 µg/mL) | 0.7 µM (≈ 0.463 µg/mL) | 1.4 µM (≈ 0.927 µg/mL) | 25 °C
Cc1cc(C(=O)Nc2cc(C(=O)NCCC(=N)N)n(CC3CC3)c2)ccc1C(=O)Nc1cc(C(=O)NCCC(=N)N)n(CC2CC2)c1 | 87% |  | 2.8 µM (≈ 1.8 µg/mL) | 2.8 µM (≈ 1.8 µg/mL) | 2.8 µM (≈ 1.8 µg/mL) | 26 °C
CC(C)CCn1cc(NC(=O)c2ccc(C(=O)Nc3cc(C(=O)NCCC(=N)N)n(CCC(C)C)c3)c3ccccc23)cc1C(=O)NCCC(=N)N | 15% |  | 5.7 µM (≈ 4.05 µg/mL) | 2.8 µM (≈ 1.99 µg/mL) | 2.8 µM (≈ 1.99 µg/mL) | 20 °C
CCC/N=C(\N)CCNC(=O)c1cc(NC(=O)c2ccc(C(=O)Nc3cc(C(=O)NCC/C(N)=N/CCC)n(CCC(C)C)c3)cc2)cn1CCC(C)C | 15% |  | 1.4 µM (≈ 1.04 µg/mL) | 1.4 µM (≈ 1.04 µg/mL) | 1.4 µM (≈ 1.04 µg/mL) | 26 °C
Cc1cc(C(=O)Nc2cc(C(=O)NCCC(=N)N)n(CCC(C)C)c2)c(C)cc1C(=O)Nc1cc(C(=O)NCCC(=N)N)n(CCC(C)C)c1 | 75% |  | > 45.5 µM | > 45.5 µM | 11.4 µM (≈ 7.85 µg/mL) | 12 °C
C/N=C(/CCNC(=O)c1cc(NC(=O)c2ccc(C(=O)Nc3cc(C(=O)NCC/C(=N/C)NC)n(CCC(C)C)c3)cc2)cn1CCC(C)C)NC |  |  | 1.4 µM (≈ 1 µg/mL) | 1.4 µM (≈ 1 µg/mL) | 1.4 µM (≈ 1 µg/mL) | 26 °C
N=C(N)CCNC(=O)c1cc(NC(=O)c2cc(C(=O)Nc3cc(C(=O)NCCC(=N)N)n(CC4CC4)c3)[nH]n2)cn1CC1CC1 | 88% |  | 5.7 µM (≈ 3.53 µg/mL) | 5.7 µM (≈ 3.53 µg/mL) | 2.8 µM (≈ 1.73 µg/mL) | 26 °C
Cc1cc(C(=O)Nc2cc(C(=O)NCCC(=N)N)n(CCC(C)C)c2)ccc1C(=O)Nc1cc(C(=O)NCCC(=N)N)n(CCC(C)C)c1 | 38% |  | 1.4 µM (≈ 0.945 µg/mL) | 1.4 µM (≈ 0.945 µg/mL) | 0.7 µM (≈ 0.472 µg/mL) | 24 °C
